Test results reported in ChEMBL document CHEMBL1811864 (Bioorg Med Chem, 2011).

Experiments:
[1] = tested on: Escherichia coli DH5[alpha]; experiment: Antagonist activity at Escherichia coli DH5alpha (pJN105L + pSC11) LasR assessed as inhibition of OdDHL-induced quorum sensing activation at 10 uM after 8 hrs by beta-galactosidase reporter gene assay relative to untreated control; assay type: functional
[2] = tested on: Escherichia coli DH5[alpha]; experiment: Agonist activity at Escherichia coli DH5alpha (pJN105L + pSC11) LasR at 10 uM after 8 hrs by beta-galactosidase reporter gene assay relative to OdDHL; assay type: functional
[3] = biological target: T1, Transcriptional activator protein LuxR (Aliivibrio fischeri) (UniProt P12746); experiment: Antagonist activity at Vibrio fischeri ESI 114 (delta-LuxI) LuxR assessed as inhibition of […]-induced quorum sensing activation at 10 uM after 8 hrs by […] relative to untreated control; assay type: functional
T1 sequence (whole entry): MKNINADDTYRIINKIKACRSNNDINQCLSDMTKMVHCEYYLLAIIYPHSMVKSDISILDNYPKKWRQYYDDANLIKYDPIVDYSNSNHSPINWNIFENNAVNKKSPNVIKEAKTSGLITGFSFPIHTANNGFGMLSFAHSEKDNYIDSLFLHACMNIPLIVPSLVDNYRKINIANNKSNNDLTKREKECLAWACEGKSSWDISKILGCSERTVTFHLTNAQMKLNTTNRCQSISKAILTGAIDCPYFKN

[4] = biological target: T1, Transcriptional activator protein LuxR (Aliivibrio fischeri); experiment: Agonist activity at Vibrio fischeri ESI 114 (delta-LuxI) LuxR at 10 uM after 8 hrs by […] relative to […]; assay type: functional
Outline: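 V. fischeri ESI 114 lacking LuxI synthase but keeping its native lux operon; LuxR activity read as luminescence. Compounds were screened at 10 µM alone, without native AHL. Signal was normalized to the native-ligand positive control.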

[5] = biological target: T2, Transcriptional activator protein TraR (Agrobacterium tumefaciens) (UniProt P33905); experiment: Antagonist activity at Agrobacterium tumefaciens WCF (pCF372) TraR assessed as inhibition of […]-induced quorum sensing activation at 10 uM after 8 hrs by beta-galactosidase reporter gene assay relative to untreated control; assay type: functional
T2 sequence (whole entry): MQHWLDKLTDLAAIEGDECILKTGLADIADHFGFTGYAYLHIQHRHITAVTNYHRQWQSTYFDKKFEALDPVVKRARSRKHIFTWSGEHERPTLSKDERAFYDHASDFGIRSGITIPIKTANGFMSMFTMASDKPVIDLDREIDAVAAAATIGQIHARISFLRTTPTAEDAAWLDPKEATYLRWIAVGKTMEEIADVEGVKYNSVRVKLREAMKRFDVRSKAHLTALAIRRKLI

[6] = biological target: T2, Transcriptional activator protein TraR (Agrobacterium tumefaciens); experiment: Agonist activity at Agrobacterium tumefaciens WCF (pCF372) TraR at 10 uM after 8 hrs by beta-galactosidase reporter gene assay relative to […]; assay type: functional
[7] = tested on: Pseudomonas aeruginosa; experiment: Growth inhibition of Pseudomonas aeruginosa PAO1 MW1 (pUM15) at 10 uM after 4 to 16 hrs; assay type: organism-based; conditions: in vivo
Outline: (§1)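 Bacterial growth was monitored over the reporter gene assay time course (4–16 h) with compounds at 10 µM.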

[8] = tested on: Escherichia coli; experiment: Growth inhibition of Escherichia coli DH5alpha (pJN105L + pSC11) at 10 uM after 4 to 16 hrs; assay type: organism-based, DH5[alpha]; conditions: in vivo; outline: as §1
[9] = tested on: Aliivibrio fischeri; experiment: Growth inhibition of Vibrio fischeri ESI 114 (delta-LuxI) at 10 uM after 4 to 16 hrs; assay type: organism-based; conditions: in vivo; outline: as §1
[10] = tested on: Agrobacterium tumefaciens; experiment: Growth inhibition of Agrobacterium tumefaciens WCF (pCF372) at 10 uM after 4 to 16 hrs; assay type: organism-based; conditions: in vivo; outline: as §1
[11] = biological target: T3, Transcriptional activator protein LasR (Pseudomonas aeruginosa (strain ATCC 15692 / PAO1 / 1C / PRS 101 / LMG12228)) (UniProt P25084); experiment: Agonist activity at Pseudomonas aeruginosa PAO1 MW1 (pUM15) LasR at 10 uM after 8 hrs by YFP fluorescence reporter gene assay relative to OdDHL
T3 sequence (whole entry): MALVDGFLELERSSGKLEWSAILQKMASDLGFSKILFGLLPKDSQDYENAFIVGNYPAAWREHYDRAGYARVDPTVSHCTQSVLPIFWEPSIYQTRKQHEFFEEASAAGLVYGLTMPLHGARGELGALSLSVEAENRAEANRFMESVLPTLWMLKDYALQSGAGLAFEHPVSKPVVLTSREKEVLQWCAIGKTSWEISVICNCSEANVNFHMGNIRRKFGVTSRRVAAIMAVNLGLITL

[12] = Antagonist activity at Escherichia coli DH5alpha (pJN105L + pSC11) LasR assessed as inhibition of OdDHL-induced quorum sensing activation after 8 hrs by beta-galactosidase reporter gene assay; assay type: functional, Escherichia coli DH5[alpha]
[13] = biological target: T4, Transcriptional activator protein LuxR (Aliivibrio fischeri, UniProt P12746); experiment: Antagonist activity at Vibrio fischeri ESI 114 (delta-LuxI) LuxR assessed as inhibition of OHHL-induced quorum sensing activation after 8 hrs by […]
T4 sequence (P12746 whole entry): T1 sequence (whole entry)

[14] = biological target: T3, Transcriptional activator protein LasR (Pseudomonas aeruginosa (strain ATCC 15692 / PAO1 / 1C / PRS 101 / LMG12228)); experiment: Antagonist activity at Pseudomonas aeruginosa PAO1 MW1 (pUM15) LasR assessed as inhibition of OdDHL-induced quorum sensing activation at 10 uM after 8 hrs by […] relative to untreated control; assay type: functional
Outline: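 P. aeruginosa PAO1 MW1 (pUM15) lacks functional LasI and carries a LasR-responsive promoter driving YFP, so fluorescence is the read-out. Compounds were tested at 10 µM. […] Background from wells with no compound or AHL was subtracted. Assays were done in triplicate.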

[15] = Agonist activity at Escherichia coli DH5alpha (pJN105L + pSC11) LasR after 8 hrs by beta-galactosidase reporter gene assay relative to OdDHL; assay type: functional, Escherichia coli DH5[alpha]
[16] = biological target: T5, Transcriptional activator protein LasR (Pseudomonas aeruginosa (strain ATCC 15692 / PAO1 / 1C / PRS 101 / LMG12228), UniProt P25084); experiment: Agonist activity at Pseudomonas aeruginosa PAO1 MW1 (pUM15) LasR after 8 hrs by YFP fluorescence reporter gene assay relative to OdDHL
T5 sequence (P25084 whole entry): T3 sequence (whole entry)

| Compound | inhibition [1] [%] | Activity [2] [%] | inhibition [3] [%] | Activity [4] [%] | inhibition [5] [%] | Activity [6] [%] | Activity [7] | Activity [8] | Activity [9] | Activity [10] | Activity [11] [%] | IC50 [12] [nM] | IC50 [13] [nM] | inhibition [14] [%] | EC50 [15] [nM] | EC50 [16] [µM] |
| --- | --- | --- | --- | --- | --- | --- | --- | --- | --- | --- | --- | --- | --- | --- | --- | --- |
| O=C(Cc1ccc(Br)cc1)NC1CCSC1=O (racemic) | 68 | 8 | 91 | 0 | 25 | 1 | Non-toxic | Non-toxic | Non-toxic | Non-toxic | 5 |  |  |  |  |  |
| O=C(Cc1ccc(-c2ccccc2)cc1)NC1CCSC1=O (racemic) | 45 |  | 85 | 0 | 26 | 11 | Non-toxic | Non-toxic | Non-toxic | Non-toxic | 1 |  |  |  |  |  |
| CCCCCCCCCC(=O)CC(=O)NC1CCSC1=O (racemic) |  | 102 | 91 | 0 | 51 | 1 | Non-toxic | Non-toxic | Non-toxic | Non-toxic | 127 |  |  |  |  |  |
| O=C(Cc1cccc([N+](=O)[O-])c1)NC1CCSC1=O (racemic) | -3 | 81 | 30 | 26 | 30 | 0 | Non-toxic | Non-toxic | Non-toxic | Non-toxic | 3 |  |  |  |  |  |
| COc1ccc(CC(=O)N[C@H]2CCSC2=O)cc1 | 51 | 1 | 70 | 1 |  | 0 | Non-toxic | Non-toxic | Non-toxic | Non-toxic | 7 | 7200 |  |  |  |  |
| CCCCCC(=O)N[C@H]1CCSC1=O | 59 | 1 | 93 | 0 |  | 0 | Non-toxic | Non-toxic | Non-toxic | Non-toxic | 20 | 1100 | 840 |  |  |  |
| O=C(CCc1cc2ccccc2[nH]1)N[C@H]1CCSC1=O | 16 | 4 | 68 | 0 |  | 0 | Non-toxic | Non-toxic | Non-toxic | Non-toxic | 10 |  |  | -7 | 1800 |  |
| CCCCCCCCCCCC(=O)N[C@H]1CCSC1=O |  | 94 | 57 | 0 | 6 | 0 | Non-toxic | Non-toxic | Non-toxic | Non-toxic | 42 |  |  |  | 1900 | 21 |
| O=C(Cc1ccc(-c2ccccc2)cc1)N[C@H]1CCSC1=O | 56 | 9 | 98 | 0 | 9 | 0 | Non-toxic | Non-toxic | Non-toxic | Non-toxic | 3 | 2900 | 350 |  |  |  |
| O=C(CCc1cc2ccccc2[nH]1)NC1CCSC1=O (racemic) | 54 | 72 | 75 | 0 |  | 6 | Non-toxic | Non-toxic | Non-toxic | Non-toxic | 3 |  |  |  |  |  |
| O=C(Cc1ccccc1)N[C@H]1CCSC1=O | 65 | 2 | 34 | 0 |  | 3 | Non-toxic | Non-toxic | Non-toxic | Non-toxic | 2 | 2500 |  |  |  |  |
| O=C(Cc1ccccc1)NC1CCSC1=O (racemic) | 61 | 3 | 30 | 0 | 13 | 0 | Non-toxic | Non-toxic | Non-toxic | Non-toxic | 17 |  |  |  |  |  |
| O=C(Cc1ccc(Br)cc1)N[C@H]1CCSC1=O | 80 | 2 | 97 | 0 |  | 0 | Non-toxic | Non-toxic | Non-toxic | Non-toxic | 8 | 400 | 770 |  |  |  |
| CCCCCCCC(=O)N[C@H]1CCSC1=O | 64 | 85 | 80 | 0 | 99 | 0 | Non-toxic | Non-toxic | Non-toxic | Non-toxic | 0 | 140 | 130 | -7 |  |  |
| COc1ccc(CC(=O)NC2CCSC2=O)cc1 (racemic) | 48 | 0 | 59 | 0 |  |  | Non-toxic | Non-toxic | Non-toxic | Non-toxic | 4 |  |  |  |  |  |
| CCCC(=O)N[C@H]1CCSC1=O | 17 | 4 | 42 | 0 |  | 0 | Non-toxic | Non-toxic | Non-toxic | Non-toxic | 22 |  |  |  |  |  |
